Assay results from the EternaBench riboswitch data.

System: MS2 coat protein
Assay: apparent Kd, MS2 coat protein; higher = weaker binding; RNA-MaP array; FMN 200 µM where present
Procedure, shortened: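 Two titrations, one without ligand and one with constant ligand, were run with SNAP-549-labelled MS2 coat protein from 0.7 or 1.5 nM, doubling to 3 µM. The targets were designs transcribed by stalled E. coli RNA polymerase on Illumina sequencing-chip clusters, in 100 mM Tris-HCl pH 7.5, 80 mM KCl, 4 mM MgCl2, BSA, DTT, yeast tRNA and Tween-20. The apparent Kd is the median of filtered per-cluster binding-curve fits, with green signal normalised to red-channel RNA signal and control-cluster median Fmax.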

[1] = designed as: ON switch for flavin mononucleotide, no ligand
[2] = ligand present: flavin mononucleotide, designed as: ON switch for flavin mononucleotide
[3] = designed as: OFF switch for flavin mononucleotide, no ligand
[4] = ligand present: flavin mononucleotide, designed as: OFF switch for flavin mononucleotide

| Sequence | apparent Kd [1] | apparent Kd [2] | apparent Kd [3] | apparent Kd [4] |
| --- | --- | --- | --- | --- |
| GGUUCCAACACAGGAUAUGCUAUCCUUUGGGUAGCAGAAGGGUGAAACAUGAGGAUCACCCAUGUGGAGCCAGGGCGUGAGCCC | 593 nM | 63.1 nM | – | – |
| ACGUGUCGUGUAGGAUAUGACACAGGAAACUGGUCAGAAGGACAUGAGGAUCACCCAUGUAAAGUGUUUAAGAAUGACGUAUGC | – | – | 43.9 nM | 106 nM |
| AGUUGUAAUACAGGAUAUAUAUUAUUUUUAUUUAUAGAAGGGUAAUCACAUGAGGAUCACCCAUGUAUAUACGAGGAAGAAGAG | 291 nM | 329 nM | – | – |
| CCGGAAACGGGUAGCCUGACAUGAGGAUCACCCAUGUGAUCCAAGGAUAUGGAUCCUAAUUGGAUCCAGAAGGUGGUUGGCUAC | 76.7 nM | 1200 nM | – | – |
| UCGCCAGGUACAGGAUAUGUGGAUCAGUUAAGUAACUUACUGAACAUGAGGAUCACCCAUGUAUCACAGAAGGGUGCCUCAAAA | 164 nM | 11.1 nM | – | – |
| CCACGUCACAUCUACAUGAGGAUCACCCAUGUCGAAAGACAUGAGGAUAUGCAUCCUAAUUGGAUGCAGAAGGCAUGGACGUGG | 1080 nM | 71.2 nM | – | – |
| GCAUGACAAAGUCAUGCAUUACGAACAUGAGGAUCACCCAUGUAGGAUAUGCUACUCAAAGAGUAGCAGAAGGACAUGUGUCUU | – | – | 32.7 nM | 158 nM |
| GAUUUCUCAUGAGGAUAUGCUCGCAUUUCAAGAGCAGAAGGUAUGUCAUUAGACAUGAGGAUCACCCAUGUAGUUAAGAUUGAA | 72 nM | 44.7 nM | – | – |
| AGGGAGGGCGUGGAGGCGGAGGGACGAGAAGGUACACAUGAGGAUCACCCAUGUAGAGUGGGAGGUAAGGAUAUUGGAUGGUGG | 101 nM | 66.9 nM | – | – |
| GCCAUCACAUGAGGAUAUGCUCCCGUUUCGGGAGCAGAAGGCAUGUCAUAAGACAUGAGGAUCACCCAUGUAUUUAAGAUGGCA | 227 nM | 9.52 nM | – | – |
| AGUUAAUAUCGAGGAUAUCCUCAGAAACAUGAGGAUCACCCAUGUAGAAUGGGAGAAGGCGAUAUUAACAGCAUGUUACAUGCA | 182 nM | 27.9 nM | – | – |
| AAAAUACAUGAGGAUCACCCAUGUCAGGAUAUGCUAAAAAAAAAAUUAAAAAAAAAAUGUAGAAGGGACUAAAA | – | – | 99 nM | 106 nM |
| AGGGUGGGAGGAUAUCCAAUAUAUGACAUGAGGAUCACCCAUGUUUCCACUCGUACCUCCGGAGAAGGCCCUUCCA | – | – | 19.9 nM | 19.7 nM |
| CCAGAGGUCACAGGAUAUGACUCGUCCAAUUGGUCAGAAGGGUGAAUCACAUUAUGUAUACAUGAGGAUCACCCAUGUCCUACG | 64.4 nM | 165 nM | – | – |
| GAAGGAUGAGCGUAGGAUAUAGGAGGAGUGACAUGAGGAUCACCCAUGUGGUAGGAGGGAGGGUACUAGAAGGACGAGGAAGAGG | 63.5 nM | 52.2 nM | – | – |
| AUCAGCUUGUCAGGAUAUGCAUGUCAACGAAAGUUGACAAUCUUAAUAACAUGAGGAUCACCCAUGUAGAAGGGACGAGCUGAU | – | – | 17.1 nM | 19.3 nM |
| UUGUUAGGGAGAGGAUAUUGACAUGAGGAUCACCCAUGUAUUUGGGAGUGUUUACUGAAUUCUUACGAGAAGGCUUACGAAAUU | – | – | 329 nM | 246 nM |
| GCUGUCGCGUGAGGAUAUGGUCUGCAGUGCUGACCAGAAGGCAUGUCGAUAGACAUGAGGAUCACCCAUGUGGUUAGGGCGGCU | 804 nM | 351 nM | – | – |
| UUCGUGCAGCUUUGCUGUACGCGUACAUGAGGAUCACCCAUGUAGGAUAUGGUACGCGUUGCGUGCUAGAAGGAUAUGGAGAGG | – | – | 18.4 nM | 22.9 nM |
| UAAAUGUCAGGAUAUUGUUAAUUUAGUUGUUUGUAUUAGUUCGAGAAGGGACAUGAGGAUCACCCAUGUUAAUU | – | – | 30.2 nM | 36 nM |
| GCCUGUGAAGGAUAUACAUGAGGAUCACCCAUGUGGCGGAUAUACCCGCCGAGACCGUGUAGAAGGUCAUAGUA | – | – | 44 nM | 40.8 nM |

| Sequence | apparent Kd [1] | apparent Kd [2] | apparent Kd [3] | apparent Kd [4] |
| --- | --- | --- | --- | --- |
| GGAGCAACAUGAGGAUCACCCAUGUAGGAUAUCGCUAUUGUAAUCAUGAAACAUGAUUACAAUAGCGAGAAGGACAUAUGCUAA | – | – | 10.6 nM | 12.5 nM |
| AACUGACAUGAGGAUCACCCAUGUCAGGAUAUGACUUGAUAGAAAAUAAAAUAUCAUGUCAGAAGGGACAUGGG | – | – | 20.2 nM | 18.5 nM |
| GAGGGUUAAGGAUAUACAUGAGGAUCACCCAUGUAUGGCAAGCCAUAAUCCUCAUUAAGUAGAAGGUAACCUUC | – | – | 11.7 nM | 15.3 nM |
| UACAUGAGGAUCACCCAUGUUUUGUCGUGUAUGGUAUUUAUCUAGGAUAUCAAUUUGUAUAUUUAUGAGAAGGAGAAUAUUAAU | – | – | 34.5 nM | 39.6 nM |
| GUUGGGUGUCAUGUCGCACAUGAGGAUCACCCAUGUAGGAGGUAGGAUAUCCACGAGUAACAAGAGGAGAAGGGCCGUUAGCGU | – | – | 27.9 nM | 33.6 nM |
| ACUUCACAUGAGGAUCACCCAUGUCAGGCCGGACUAGGAUAUUAUCAACCAGAGUAACCAUAAGAAGGAGUAGGAA | 64.4 nM | 78.4 nM | – | – |
| UAUAUAUAGUAAGGAUAUGUAGUUAUUUUAUAAACAGAAGGUACUGACAUGAGGAUCACCCAUGUUUUAGUGUGGGCAUGUAGA | – | – | 87.7 nM | 128 nM |
| GGGUACAUCGGAGGAUAUCAUGUAAAUACAUGAGGAUCACCCAUGUCGAUGGAGACAUCGGAGAUUGAGAAGGCCGAUGUAACG | 183 nM | 9.47 nM | – | – |
| GCGUGAAAUGUAGGAUAUGACACAGGAAACUGGUCAGAAGGACAUGAGGAUCACCCAUGUAAAAUGUUCAAGAAUAACACAUGC | – | – | 30.3 nM | 87 nM |
| UAUAAACAUGAGGAUCACCCAUGUAAUAAUAUGGGAGGAUAUCAGAAUUUAUUUAUUUAAUGAGAAGGCCUAAUAU | 627 nM | 43.2 nM | – | – |
| GUAGUGUAGUGAGGAUAUACGAGAUCGAUAGAUCGGCGAUCCAUUUAUACAUGAGGAUCACCCAUGUAGAAGGCACUUCACUAC | – | – | 6.17 nM | 51 nM |
| AUAGUGCGCGAGAAGGACGUACCACAUGUUGAUCACCGAUAUAAGGAACGUAGGAUAUUGCACAUGAGGAUCACCCAUGUGGAU | 16.6 nM | 21.3 nM | – | – |
| GAUUUCGCAUGAGGAUAUGCUCGCAUUUCAAGAGCAGAAGGUAUGUCAUUAGACAUGAGGAUCACCCAUGUAGUUAAGAUUGAA | 186 nM | 34.9 nM | – | – |
| UCAAUAUAUCAGGAUAUGACUUUUUGUGUUAAGUCAGAAGGGAUAACAUGAGGAUCACCCAUGUGAUAUAGUGA | – | – | 52 nM | 58.9 nM |
| ACAUGAGGAUCACCCAUGUAAACAUAGGAUAUUGGUGAUCAGGCAUGUUAUACAGGAUAUGUCUGCGAGAAGGAUGCACGUUGC | 583 nM | 465 nM | – | – |
| CCGGAAACGGGUAGCUGACAUGAGGAUCACCCAUGUGUUUCACAGGAUAUGGAUCCUAAUUGGAUCCAGAAGGGUGUCAGCUAC | 1040 nM | 157 nM | – | – |
| UGACACAUGAGGGUCUCCCAUGACAUGAGGAUCACCCAUGUGCAGGAUAUACGUGUGAUGGUAUAGUAGAAGGGCACUCUAUGU | – | – | 46.4 nM | 65.8 nM |
| AUAGCGCCCGAGAAGGACGUACCACAUGUUGAUCACCGAUAUAAGGAACGUAGGAUAUUGGACAUGAGGAUCACCCAUGUGGAU | 122 nM | 47.1 nM | – | – |
| AAUUUCAGAUGAGGAUAUUGACAUGAGGAUCACCCAUGUAUUUGGGAAUGUUUACUGAAUUCUUACAAGAAGGUAUACGAACUU | – | – | 237 nM | 164 nM |
| UUUUAACAUGAGGAUCACCCAUGUGAGGAUAUCGAAAUUUAUAUUUAUAUUAAUAUUUCGAGAAGGCACAUUUU | – | – | 195 nM | 191 nM |
